Here are results for six compounds from article PMC2292216 (The Journal of Experimental Medicine, 2008).

The target in test [1] is T1, BLT2 (Homo sapiens, UniProt Q9NPC1).
T1 sequence (Q9NPC1 1-358): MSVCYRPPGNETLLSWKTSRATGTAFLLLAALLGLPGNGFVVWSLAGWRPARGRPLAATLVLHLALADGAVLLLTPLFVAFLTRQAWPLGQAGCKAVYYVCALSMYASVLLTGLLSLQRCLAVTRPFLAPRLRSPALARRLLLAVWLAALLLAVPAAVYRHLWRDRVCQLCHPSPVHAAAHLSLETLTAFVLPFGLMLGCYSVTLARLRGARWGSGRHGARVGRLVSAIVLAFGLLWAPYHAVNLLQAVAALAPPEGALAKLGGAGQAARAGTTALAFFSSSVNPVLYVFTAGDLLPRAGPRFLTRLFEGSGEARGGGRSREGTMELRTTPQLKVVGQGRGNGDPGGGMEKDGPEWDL
The settings on record: cited from earlier work.

In test [2] the target is T1, BLT2. Put plainly: cAMP assay. Format: cell-based.
The target of test [3] is T1, BLT2. The experiment in a line: Boyden chamber chemotaxis assay of CHO-BLT2 cells. Particulars: for concentration required for maximal chemotaxis: Boyden chamber. Format: cell-based.
The next test relates to mouse BMMCs. The experiment in a line: Chemotaxis. Format: cell-based. Summed up: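 BMMCs from WT, BLT1-KO and BLT2-KO mice (knockouts backcrossed to BALB/c for 10 generations) grown in RPMI 1640 with 10% fetal calf serum, 0.1 mM nonessential amino acids and 50% WEHI-3 cell-conditioned medium; maturation checked by flow cytometry. Migration toward test compound measured; stem cell factor (via c-kit) as positive control.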

The test system of a further test is platelets. Put plainly: Platelet aggregation. Format: cell-based. The settings on record: unpublished data.
A further test deals with T2, mouse BLT2 (Mus musculus, UniProt Q9JJL9).
T2 sequence (Q9JJL9 1-360): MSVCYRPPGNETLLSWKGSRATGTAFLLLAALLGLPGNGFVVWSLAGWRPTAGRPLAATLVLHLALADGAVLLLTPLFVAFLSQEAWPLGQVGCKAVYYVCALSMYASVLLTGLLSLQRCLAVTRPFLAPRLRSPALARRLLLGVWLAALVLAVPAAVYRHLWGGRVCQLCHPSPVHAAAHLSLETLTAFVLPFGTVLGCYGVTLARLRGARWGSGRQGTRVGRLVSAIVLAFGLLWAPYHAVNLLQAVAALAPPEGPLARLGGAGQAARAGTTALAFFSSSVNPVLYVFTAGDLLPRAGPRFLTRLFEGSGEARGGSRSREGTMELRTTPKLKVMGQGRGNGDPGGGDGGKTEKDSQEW
The experiment in a line: IP accumulation assay in cells cotransfected with mouse BLT2 and G14. It counts as cell-based.

The target of test [4] is T1, BLT2. The experiment in a line: IP accumulation assay in COS-7 cells coexpressing BLT2 and G14. Format: cell-based.
The target of test [5] is T1, BLT2. Put plainly: Cytosensor microphysiometer assay in CHO-BLT2 cells. It counts as cell-based. The procedure, abridged: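 CHO cells stably expressing BLT2, with BLT1 and mock transfectants alongside. Proton flux recorded by cytosensor microphysiometer on exposure to lipid extracts from rat, mouse or platelet sources, or to 1-min RP-HPLC fractions (MeOH/H2O/AcOH 70:30:0.01). ATP served as control for endogenous purinergic receptors.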

Test [6] concerns the target T3, human BLT1 (Homo sapiens, UniProt Q15722). The experiment in a line: cAMP assay. Format: cell-based. The settings on record: CHO-BLT1 cells, 50 μM forskolin. (In general: Changes in cAMP serve as a functional read-out for many G protein-coupled receptors.)
The target of test [7] is T3, human BLT1. Put plainly: Boyden chamber chemotaxis assay of CHO-BLT1 cells. It counts as cell-based.
For test [8], the target named is T3, human BLT1. The experiment in a line: Intracellular calcium mobilization in CHO-BLT1 cells. Format: cell-based. The settings on record: concentrations as high as 3.3 μM. Background: Calcium assays in cells follow changes in intracellular calcium, usually with a dye or a luminescent sensor.
Test [9] addresses T1, BLT2. Put plainly: [3H]LTB4 displacement assay, membrane preparations of CHO-BLT2 cells. Format: binding.

T3 sequence (Q15722 whole entry): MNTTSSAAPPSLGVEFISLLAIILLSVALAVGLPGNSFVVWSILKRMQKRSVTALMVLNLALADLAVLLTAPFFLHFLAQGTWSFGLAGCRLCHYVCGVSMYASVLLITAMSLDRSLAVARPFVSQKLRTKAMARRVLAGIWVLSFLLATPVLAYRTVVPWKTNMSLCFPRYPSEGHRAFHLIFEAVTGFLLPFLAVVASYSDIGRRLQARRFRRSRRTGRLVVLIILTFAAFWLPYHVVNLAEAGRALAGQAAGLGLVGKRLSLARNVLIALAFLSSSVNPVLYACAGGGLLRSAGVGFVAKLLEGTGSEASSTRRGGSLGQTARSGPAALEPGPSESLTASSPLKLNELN

For the compound `CCCCC[C@H](O)/C=C/C=C\C/C=C\C/C=C\CCCC(=O)O` [15-HETE], the “agonist activity at BLT2” value at BLT2 [1] was “weak agonists”.

Take `CCCCC/C=C\C[C@H](O)/C=C/C=C\C/C=C\CCCC(=O)O` [12-HETE]: the “agonist activity at BLT2” value at BLT2 [1] is “weak agonists”.

As for pertussis toxin, the “effect of pretreatment on 12-HHT-dependent adenylyl cyclase inhibition” value on BLT2 [2] (CHO-BLT2 cells, pretreatment) is recorded as “completely blocked”. Also, the “effect of pretreatment on 12-HHT-induced chemotaxis” value on BLT2 [3] (pretreatment) was “completely abolished”.

Take `CCCCC/C=C\C[C@@H](O)/C=C/C=C/C=C\[C@@H](O)CCCC(=O)O` [LTB4, 5(S), 12(R)-dihydroxy-6, 14-cis-8, 10-trans-eicosatetraenoic acid]: the “migration of BMMCs” value with mouse BMMCs (BMMCs from BLT2-KO mice) and with mouse BMMCs (BMMCs from WT mice) was “migrated in response to LTB4” each time. Further, the “concentration required for maximal chemotaxis” value on BLT2 [3] is > 1,000 nM.

Turning to “SCF: stem cell factor, positive control inducing chemotaxis through the c-kit receptor”, the “migration of BMMCs” value in the test on mouse BMMCs (BMMCs from BLT1-KO mice), in the test on mouse BMMCs (BMMCs from BLT2-KO mice) and in the test on mouse BMMCs (BMMCs from WT mice) was “induced robust chemotaxis” throughout.

In the case of `CCCCC[C@H](O)/C=C/C=C/C/C=C\CCCC(=O)O` [12-HHT, 12(S)-hydroxyheptadeca-5Z, 8E, 10E–trienoic acid], the “migration of BMMCs” value in the test on mouse BMMCs (BMMCs from BLT1-KO mice) and with mouse BMMCs (BMMCs from WT mice) was “migrated in response to 12-HHT” in each case. In addition, in the test with platelets, the “agonistic activity in platelet aggregation” value is “did not display agonistic activity”. Further, the IC50 (usually the midpoint of a concentration-inhibition curve) on BLT2 [2] was found to be 1 nM; at BLT2 [9], 2.8 nM. Also, the “activation of mouse BLT2 by IP accumulation” value at mouse BLT2 was “activated mouse BLT2”. For the same compound, the “concentration required for maximal chemotaxis” value at BLT2 [3] is given as 30 nM. Besides, at BLT2 [4], the EC50 (usually the midpoint of the concentration-response curve) was found to be 5.4 nM. The “activation of BLT2 in the cytosensor assay” value on BLT2 [5] is “able to activate BLT2”. In addition, the adenylyl cyclase inhibition entry at human BLT1 [6] is recorded as “had no effect”. Also, the chemotaxis result on human BLT1 [7] is recorded as “failed to induce chemotaxis”. The calcium mobilization result at human BLT1 [8] is reported as “failed to induce calcium mobilization”.
